System: MMP-9 secreted by MCF-7 cells
Experiment: Gelatin zymography MMP-9 secretion, MCF-7
Format: cell-based
Conditions: 80 nM PMA, serum-free medium, MCF-7, vs basal (MMP-9 not detectable)
In short: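 Cells attached overnight, then treated 24 or 48 h with test compound or DMSO vehicle in serum-free medium. Conditioned medium was acetone-precipitated (4 volumes, −20 °C, 2 h), and pellets were taken up in non-reducing SDS buffer. Samples were run on a 7.5% gel with 1 mg/mL gelatin, washed in Triton X-100/CaCl2/ZnCl2, incubated overnight at 37 °C, and Coomassie-stained. Mean ± SD of three independent experiments.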

CCCCCCCCCCCCCC(=O)O[C@@H]1[C@@H](C)[C@@]2(O)[C@@H](C=C(CO)C[C@]3(O)C(=O)C(C)=C[C@@H]23)[C@@H]2C(C)(C)[C@]12OC(C)=O [PMA, phorbol 12-myristate 13-acetate]
secreted MMP-9 level, PMA stimulation: drastically increased

Reference: publication PMC9883262 (Molecular Metabolism, 2023)
